Experimental data: ChEMBL document CHEMBL1156846, “Remote functionalization of SCH 39166: discovery of potent and selective benzazepine dopamine D1 receptor antagonists” (Bioorg Med Chem Lett, 2010)

Tests used:
D(2) dopamine receptor = D(2) dopamine receptor (Homo sapiens, UniProt P14416); assay: Displacement of [3H]methylspiperon from dopamine D2 receptor expressed in mouse LTK cells by scintillation counting; type: cell-based
D(1A) dopamine receptor = D(1A) dopamine receptor (Homo sapiens, UniProt P21728); assay: Displacement of [3H]SCh23390 from dopamine D1 receptor expressed in mouse LTK cells by scintillation counting; type: cell-based
Sequence of D(1A) dopamine receptor (P21728 whole entry): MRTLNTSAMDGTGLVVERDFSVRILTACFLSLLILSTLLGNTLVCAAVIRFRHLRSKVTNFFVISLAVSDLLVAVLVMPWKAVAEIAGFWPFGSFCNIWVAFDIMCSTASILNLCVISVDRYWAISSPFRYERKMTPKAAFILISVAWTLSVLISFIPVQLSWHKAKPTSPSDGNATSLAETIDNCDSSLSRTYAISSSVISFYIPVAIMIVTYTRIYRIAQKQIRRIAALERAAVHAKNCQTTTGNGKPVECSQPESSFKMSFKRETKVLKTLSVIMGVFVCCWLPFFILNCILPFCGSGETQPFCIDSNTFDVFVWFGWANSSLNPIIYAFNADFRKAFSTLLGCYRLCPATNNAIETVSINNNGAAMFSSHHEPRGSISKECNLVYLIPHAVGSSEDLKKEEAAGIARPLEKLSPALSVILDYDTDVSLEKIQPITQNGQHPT

[1] = Cmax in Sprague-Dawley rat at 10 mg/kg, po; type: ADME, organism-based; design: dose 10 mg/kg, route oral; details: in vivo
Outline: (§1)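 Two male Sprague–Dawley rats received 10 mg/kg orally under a cassette-accelerated rapid rat protocol. Blood was sampled at several time points, and values came from pooled samples. […] Individual plasma levels were generally within ±25% of the average.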

Rattus norvegicus = assay: AUC (0 to 6 hrs) in Sprague-Dawley rat at 10 mg/kg, po; type: ADME, organism-based, Plasma; design: time < 6 hr, dose 10 mg/kg, route oral; details: in vivo; outline: as §1
[2] = Tmax in Sprague-Dawley rat at 10 mg/kg, po; type: ADME, organism-based; design: dose 10 mg/kg, route oral; details: in vivo; outline: as §1
D(1B) dopamine receptor = D(1B) dopamine receptor (Homo sapiens, UniProt P21918); assay: Displacement of radioligand from dopamine D5 receptor expressed in mouse LTK cells by scintillation counting; type: cell-based
Sequence of D(1B) dopamine receptor (P21918 whole entry): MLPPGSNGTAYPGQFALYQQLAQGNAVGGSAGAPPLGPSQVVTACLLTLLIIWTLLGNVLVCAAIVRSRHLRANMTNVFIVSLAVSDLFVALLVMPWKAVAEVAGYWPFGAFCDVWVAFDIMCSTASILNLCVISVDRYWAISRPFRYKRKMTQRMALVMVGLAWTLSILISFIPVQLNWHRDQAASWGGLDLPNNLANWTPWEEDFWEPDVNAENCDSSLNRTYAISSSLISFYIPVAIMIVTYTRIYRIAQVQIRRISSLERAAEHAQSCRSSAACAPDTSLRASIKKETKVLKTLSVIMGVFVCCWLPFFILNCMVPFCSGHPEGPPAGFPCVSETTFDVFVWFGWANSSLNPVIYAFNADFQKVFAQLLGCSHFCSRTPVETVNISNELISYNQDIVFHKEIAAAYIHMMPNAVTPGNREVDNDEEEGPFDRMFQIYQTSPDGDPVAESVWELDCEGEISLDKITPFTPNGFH
Outline: (§2)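 Ki came from equilibrium radioligand binding. Bound and free radioligand were separated by rapid filtration, and bound counts were measured by liquid scintillation. Standard error was 10%, and assay-to-assay variability was under twofold.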

D(4) dopamine receptor = biological target: T1, D(4) dopamine receptor (Homo sapiens, UniProt P21917); assay: Displacement of radioligand from dopamine D4 receptor expressed in mouse LTK cells by scintillation counting; type: cell-based; outline: as §2
T1 sequence (P21917 whole entry): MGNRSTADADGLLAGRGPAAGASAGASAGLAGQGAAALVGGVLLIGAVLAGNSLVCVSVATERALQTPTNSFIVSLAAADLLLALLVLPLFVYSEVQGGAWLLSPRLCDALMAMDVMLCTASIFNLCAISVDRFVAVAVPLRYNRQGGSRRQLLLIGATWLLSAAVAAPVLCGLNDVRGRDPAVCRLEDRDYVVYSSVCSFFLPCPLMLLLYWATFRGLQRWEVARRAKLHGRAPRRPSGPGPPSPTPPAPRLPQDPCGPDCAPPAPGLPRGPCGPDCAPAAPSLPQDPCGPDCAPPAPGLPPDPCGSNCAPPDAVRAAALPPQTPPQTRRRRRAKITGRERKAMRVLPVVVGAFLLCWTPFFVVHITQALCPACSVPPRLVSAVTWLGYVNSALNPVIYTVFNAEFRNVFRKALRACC

Sequence of D(2) dopamine receptor (P14416 whole entry): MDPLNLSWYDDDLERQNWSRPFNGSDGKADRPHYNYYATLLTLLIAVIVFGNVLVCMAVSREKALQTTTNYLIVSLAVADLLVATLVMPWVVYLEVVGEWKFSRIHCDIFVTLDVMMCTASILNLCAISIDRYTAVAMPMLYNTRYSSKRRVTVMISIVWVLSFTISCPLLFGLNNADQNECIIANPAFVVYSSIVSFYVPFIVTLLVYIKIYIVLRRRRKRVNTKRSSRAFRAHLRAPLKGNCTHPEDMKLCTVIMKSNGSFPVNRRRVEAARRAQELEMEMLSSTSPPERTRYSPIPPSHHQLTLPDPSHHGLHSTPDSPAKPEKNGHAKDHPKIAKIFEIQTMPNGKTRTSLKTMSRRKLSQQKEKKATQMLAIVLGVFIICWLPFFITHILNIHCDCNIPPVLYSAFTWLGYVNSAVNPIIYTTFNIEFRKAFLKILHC

CN1CCc2cc(Cl)c(O)cc2[C@H]2c3cccc(-c4cc(F)cc(F)c4)c3CC[C@@H]21
Ki (D(2) dopamine receptor): 0.312 µM
Ki (D(1A) dopamine receptor): 0.0009 µM

CN(C)c1ccc(-c2cccc3c2CC[C@H]2[C@H]3c3cc(O)c(Cl)cc3CCN2C)cc1
Ki (D(2) dopamine receptor): 0.012 µM
Ki (D(1A) dopamine receptor): 0.0007 µM

CN1CCc2cc(Cl)c(O)cc2[C@H]2c3cccc(-c4ccc5[nH]ccc5c4)c3CC[C@@H]21
Ki (D(2) dopamine receptor): 0.051 µM
Ki (D(1A) dopamine receptor): 0.0006 µM

CN1CCc2cc(Cl)c(O)cc2[C@H]2c3cccc(-c4cccs4)c3CC[C@@H]21
Cmax [1]: 90 ng/mL
AUC (Rattus norvegicus): 353 µg·h/mL
Tmax [2]: 2 h
Ki (D(1B) dopamine receptor): 0.0019 µM
Ki (D(2) dopamine receptor): 0.093 µM
Ki (D(4) dopamine receptor): 10 µM

CN1CCc2cc(Cl)c(O)cc2[C@H]2c3cccc(-c4cccc(F)c4)c3CC[C@@H]21
Ki (D(2) dopamine receptor): 0.223 µM
Ki (D(1A) dopamine receptor): 0.0004 µM

CN1CCc2cc(Cl)c(O)cc2[C@H]2c3cccc(-c4cccc(C#N)c4)c3CC[C@@H]21
Ki (D(1B) dopamine receptor): 0.0034 µM
Ki (D(2) dopamine receptor): 0.584 µM
Ki (D(4) dopamine receptor): 10 µM
Ki (D(1A) dopamine receptor): 0.0006 µM

COC(=O)c1cccc2c1CC[C@H]1[C@H]2c2cc(O)c(Cl)cc2CCN1C
Ki (D(1B) dopamine receptor): 0.0037 µM
Ki (D(2) dopamine receptor): 0.923 µM
Ki (D(4) dopamine receptor): 4.83 µM
Ki (D(1A) dopamine receptor): 0.0023 µM

CN1CCc2cc(Cl)c(O)cc2[C@H]2c3cccc(C(=O)O)c3CC[C@@H]21
Ki (D(2) dopamine receptor): 0.42 µM
Ki (D(1A) dopamine receptor): 0.038 µM

CN1CCc2cc(Cl)c(O)cc2[C@H]2c3cccc(N4CCCC4=O)c3CC[C@@H]21
Ki (D(1B) dopamine receptor): 0.0269 µM
Ki (D(2) dopamine receptor): 1.37 µM
Ki (D(4) dopamine receptor): 10 µM
Ki (D(1A) dopamine receptor): 0.0031 µM

CN1CCc2cc(Cl)c(O)cc2[C@H]2c3cccc(CO)c3CC[C@@H]21
Ki (D(1B) dopamine receptor): 0.0074 µM
Ki (D(2) dopamine receptor): 1.65 µM
Ki (D(4) dopamine receptor): 6.28 µM
Ki (D(1A) dopamine receptor): 0.002 µM

CO/N=C/c1cccc2c1CC[C@H]1[C@H]2c2cc(O)c(Cl)cc2CCN1C
Ki (D(1B) dopamine receptor): 0.022 µM
Ki (D(2) dopamine receptor): 0.483 µM
Ki (D(4) dopamine receptor): 7.51 µM
Ki (D(1A) dopamine receptor): 0.0044 µM

CN1CCc2cc(Cl)c(O)cc2[C@H]2c3cccc(/C=N/OCc4ccccc4)c3CC[C@@H]21
Ki (D(1B) dopamine receptor): 0.0025 µM
Ki (D(2) dopamine receptor): 0.069 µM
Ki (D(4) dopamine receptor): 8.34 µM
Ki (D(1A) dopamine receptor): 0.0002 µM

CN1CCc2cc(Cl)c(O)cc2[C@H]2c3cccc(-c4ccccc4)c3CC[C@@H]21
Ki (D(2) dopamine receptor): 0.079 µM

CN1CCc2cc(Cl)c(O)cc2[C@H]2c3cccc(Br)c3CC[C@@H]21
Ki (D(1B) dopamine receptor): 0.0075 µM
Ki (D(2) dopamine receptor): 1.69 µM
Ki (D(4) dopamine receptor): 10 µM
Ki (D(1A) dopamine receptor): 0.003 µM

COc1ccc(-c2cccc3c2CC[C@H]2[C@H]3c3cc(O)c(Cl)cc3CCN2C)cc1
Cmax [1]: 18 ng/mL
AUC (Rattus norvegicus): 76 µg·h/mL
Tmax [2]: 2 h
Ki (D(1B) dopamine receptor): 0.0062 µM
Ki (D(2) dopamine receptor): 0.55 µM
Ki (D(4) dopamine receptor): 10 µM
Ki (D(1A) dopamine receptor): 0.0007 µM

CN1CCc2cc(Cl)c(O)cc2[C@H]2c3cccc(C#N)c3CC[C@@H]21
Ki (D(1B) dopamine receptor): 0.089 µM
Ki (D(2) dopamine receptor): 1.33 µM
Ki (D(4) dopamine receptor): 10 µM
Ki (D(1A) dopamine receptor): 0.0028 µM

CN1CCc2cc(Cl)c(O)cc2[C@H]2c3cccc(-c4ccc(CO)cc4)c3CC[C@@H]21
Ki (D(2) dopamine receptor): 0.089 µM
Ki (D(1A) dopamine receptor): 0.0007 µM

CN1CCc2cc(Cl)c(O)cc2[C@H]2c3cccc(O)c3CC[C@@H]21
Ki (D(1B) dopamine receptor): 0.0014 µM
Ki (D(2) dopamine receptor): 0.44 µM
Ki (D(4) dopamine receptor): 3.99 µM

CN1CCc2cc(Cl)c(O)cc2[C@H]2c3cccc(C=O)c3CC[C@@H]21
Ki (D(1B) dopamine receptor): 0.0033 µM
Ki (D(2) dopamine receptor): 1.37 µM
Ki (D(4) dopamine receptor): 5.97 µM
Ki (D(1A) dopamine receptor): 0.0026 µM

CN1CCc2cc(Cl)c(O)cc2[C@H]2c3cccc(-c4cccc(OC(F)(F)F)c4)c3CC[C@H]21
Ki (D(2) dopamine receptor): 1.61 µM
Ki (D(1A) dopamine receptor): 0.0023 µM

CCO/N=C/c1cccc2c1CC[C@H]1[C@H]2c2cc(O)c(Cl)cc2CCN1C
Ki (D(1B) dopamine receptor): 0.01 µM
Ki (D(2) dopamine receptor): 0.217 µM
Ki (D(4) dopamine receptor): 5.89 µM
Ki (D(1A) dopamine receptor): 0.0018 µM

CN1CCc2cc(Cl)c(O)cc2[C@H]2c3cccc(/C=N/O)c3CC[C@@H]21
Ki (D(1B) dopamine receptor): 0.0033 µM
Ki (D(2) dopamine receptor): 0.882 µM
Ki (D(4) dopamine receptor): 4.37 µM
Ki (D(1A) dopamine receptor): 0.0016 µM

CN1CCc2cc(Cl)c(O)cc2[C@H]2c3cccc(-c4ccncc4)c3CC[C@@H]21
Cmax [1]: 43 ng/mL
AUC (Rattus norvegicus): 75 µg·h/mL
Tmax [2]: 0.5 h
Ki (D(1B) dopamine receptor): 0.0105 µM
Ki (D(2) dopamine receptor): 0.756 µM
Ki (D(4) dopamine receptor): 5.06 µM

CN1CCc2cc(Cl)c(O)cc2[C@H]2c3cccc(-c4cccc([N+](=O)[O-])c4)c3CC[C@@H]21
Ki (D(1B) dopamine receptor): 0.0047 µM
Ki (D(2) dopamine receptor): 0.618 µM
Ki (D(4) dopamine receptor): 10 µM
Ki (D(1A) dopamine receptor): 0.0006 µM

CN1CCc2cc(Cl)c(O)cc2[C@H]2c3cccc(/C=N/Oc4ccccc4)c3CC[C@@H]21
Ki (D(1B) dopamine receptor): 0.0021 µM
Ki (D(2) dopamine receptor): 0.124 µM
Ki (D(4) dopamine receptor): 10 µM
Ki (D(1A) dopamine receptor): 0.001 µM

CN1CCc2cc(Cl)c(O)cc2[C@H]2c3ccccc3CC[C@@H]21 [ECOPIPAM]
AUC (Rattus norvegicus): 156 µg·h/mL
Ki (D(1B) dopamine receptor): 0.002 µM
Ki (D(4) dopamine receptor): 5.52 µM
